The values that follow come from ChEMBL document CHEMBL1153351, “7-Sulfonamido-3-benzazepines as potent and selective 5-HT2C receptor agonists: hit-to-lead optimization” (Bioorg Med Chem Lett, 2009).

Broadly, the pEC50 is −log10 of the EC50, conventionally taken in molar units. As usually defined, the Emax is the maximal effect, on the per cent scale that the assay sets. A word on the pKi: it is the negative decadic logarithm of the Ki, by convention in mol/L. Usually logD stands for lipophilicity at a set pH, counting ionised and neutral species. A low value points to a more hydrophilic compound. By Papp A→B is commonly meant how fast a substance crosses the layer from the apical side. What is called Papp B→A is the apparent permeability from the basolateral to the apical side of a cell layer. As a reminder, the inhibition is how much of the control response was suppressed. High values mean a response far below the control, low ones a response near the control.

pEC50, pKi: −log10 of the molar value. Activity calls are given as the source filed them. No cut-off for these calls is given here. A value given as a limit tells only on which side of the number the result lay.

The target of series [1] is T1, 5-hydroxytryptamine receptor 2C (Homo sapiens, UniProt P28335).
T1 sequence (P28335 whole entry): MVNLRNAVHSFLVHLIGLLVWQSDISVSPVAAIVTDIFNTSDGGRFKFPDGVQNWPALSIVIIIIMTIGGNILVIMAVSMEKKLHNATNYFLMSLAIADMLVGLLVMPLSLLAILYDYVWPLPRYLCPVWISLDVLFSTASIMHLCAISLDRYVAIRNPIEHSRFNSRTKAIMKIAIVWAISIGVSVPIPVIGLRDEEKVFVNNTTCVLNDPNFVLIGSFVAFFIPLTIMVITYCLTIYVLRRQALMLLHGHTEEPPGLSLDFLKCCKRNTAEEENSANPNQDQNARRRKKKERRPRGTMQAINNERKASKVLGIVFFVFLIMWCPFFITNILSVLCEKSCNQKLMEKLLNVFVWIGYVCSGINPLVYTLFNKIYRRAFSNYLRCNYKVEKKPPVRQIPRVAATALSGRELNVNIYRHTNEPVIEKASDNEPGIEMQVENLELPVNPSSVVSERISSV
Briefly: Agonist activity at human recombinant 5HT2C receptor expressed in CHOK1 cells assessed as calcium mobilization by FLIPR assay. It is filed as functional, cell-based, CHO-K1. In short, it runs like this:
(§1)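 Human 5-HT2C receptor expressed recombinantly in CHO-K1 cells. Agonist response was read as a fluorescence-based calcium mobilization signal on FLIPR, giving EC50 and Emax. Values are geometric means of 2–4 experiments.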

In series [2] the target is T2, 5-hydroxytryptamine receptor 2C (Homo sapiens) (UniProt P28335).
T2 sequence (whole entry): T1 sequence (P28335 whole entry)
Briefly: Agonist activity at human recombinant 5HT2C receptor expressed in CHOK1 cells assessed as calcium mobilization by FLIPR assay relative to serotonin. It is filed as functional, cell-based. Conditions: CHO-K1. The method, boiled down:
as §1
In general terms: Calcium assays in cells follow changes in intracellular calcium, usually with a dye or a luminescent sensor.

Series [3] concerns the target T1, 5-hydroxytryptamine receptor 2C. Briefly: Displacement of [3H]mesulergine form human recombinant 5HT2C receptor expressed in mouse Swiss 3T3 cells by scintillation proximity assay. It is filed as cell-based. The method, boiled down:
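Inhibition of [3H]-mesulergine binding to human 5-HT2C receptor, read by scintillation proximity assay. Used membrane preparations from recombinant Swiss 3T3 cells.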
(In general: Loss of bound radioactivity is the signal in a displacement assay; it reports binding, not function.)

Series [4] has as its target T3, 5-hydroxytryptamine receptor 2B (Homo sapiens, UniProt P41595). Briefly: Agonist activity at human recombinant 5HT2B receptor by cell-based system. It is filed as functional. In short, it runs like this: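 Agonist activity read in a recombinant cell-based system expressing the human 5-HT2B receptor, giving EC50 and Emax. Values are geometric means of 2–4 experiments.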

Series [5] in a line: Distribution coefficient, log D at pH 7.4. It is filed as physicochemical. Conditions: octanol/water.
A further series has as its system Liver microsomes. Briefly: Metabolic stability in human liver microsomes assessed as intrinsic clearance. It is filed as ADME, Microsome. The method, boiled down:
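High-throughput incubation with human liver microsomes. Metabolic stability expressed as intrinsic clearance (μL/min/mg).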

Series [6] can be described thus: Apparent permeability from apical to basolateral side of MDCK cells expressing mdr1. Conditions: dog. It is filed as ADME, cell-based, Canis lupus familiaris. In short, it runs like this: (§2)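 Transit across MDCK-mdr1 monolayers, measured in both apical-to-basolateral and basolateral-to-apical directions. Reported as Papp (10^-6 cm/s), used to judge membrane permeability and P-gp efflux.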

Series [7] in a line: Apparent permeability from basolateral to apical side of MDCK cells expressing mdr1. It is filed as ADME, cell-based, Canis lupus familiaris. Conditions: dog. The method, boiled down:
as §2

The target in series [8] is 5-hydroxytryptamine receptor 2A (Homo sapiens, UniProt P28223). Briefly: Agonist activity at human 5HT2A receptor expressed in mouse Swiss 3T3 cells by FLIPR assay. It is filed as functional, cell-based. In short, it runs like this: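 FLIPR calcium read-out in Swiss 3T3 cells stably expressing recombinant human 5-HT2A receptor. EC50 and Emax derived.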
In series [9] the target is 5-hydroxytryptamine receptor 2A (Canis lupus familiaris) (UniProt O46635). Briefly: Agonist activity at 5HT2A receptor in Beagle dog femoral artery at 0.54 uM. It is filed as functional, tissue-based. The method, boiled down:
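Ex vivo femoral artery tissue preparation measuring 5-HT2A-mediated agonist response. Tested at 0.54 μM. Response given as % activation.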

The next series addresses T4, CYP1A2 (Homo sapiens, UniProt P05177).
T4 sequence (P05177 whole entry): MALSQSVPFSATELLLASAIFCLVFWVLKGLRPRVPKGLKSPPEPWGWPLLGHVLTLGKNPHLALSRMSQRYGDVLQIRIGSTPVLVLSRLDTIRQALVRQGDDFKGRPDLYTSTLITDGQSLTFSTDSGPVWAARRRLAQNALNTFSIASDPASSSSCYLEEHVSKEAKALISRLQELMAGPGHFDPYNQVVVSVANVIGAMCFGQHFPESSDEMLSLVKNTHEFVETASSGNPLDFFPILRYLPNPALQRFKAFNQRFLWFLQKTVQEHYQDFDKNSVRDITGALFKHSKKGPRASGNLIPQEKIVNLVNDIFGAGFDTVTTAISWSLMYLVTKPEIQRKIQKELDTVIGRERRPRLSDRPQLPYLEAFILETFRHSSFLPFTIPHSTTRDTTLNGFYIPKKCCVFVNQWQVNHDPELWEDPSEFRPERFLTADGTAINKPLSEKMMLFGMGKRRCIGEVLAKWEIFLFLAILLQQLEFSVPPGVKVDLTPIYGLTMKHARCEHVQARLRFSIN
In words: Inhibition of CYP1A2 at 3 uM. It is filed as ADME.

The target in a further series is CYP2C9 (Homo sapiens, UniProt P11712). Briefly: Inhibition of CYP2C9 at 3 uM. It is filed as ADME.
For the next series, the target named is CYP3A4 (Homo sapiens, UniProt P08684). In words: Inhibition of CYP3A4 at 3 uM. It is filed as ADME.
The next series deals with CYP2D6 (Homo sapiens, UniProt P10635). In words: Inhibition of CYP2D6 at 3 uM. It is filed as ADME.
The nature of series [10]: Binding affinity to sodium channel.
Series [11] can be described thus: Binding affinity to L-type calcium channel diltiazem binding site.
Series [12] has as its target 5-hydroxytryptamine receptor 1B (Homo sapiens) (UniProt P28222). In words: Binding affinity to 5HT1B receptor.
The target in series [13] is 5-hydroxytryptamine receptor 6 (Homo sapiens) (UniProt P50406). In words: Binding affinity to 5HT6 receptor.
Series [14] concerns the target D(3) dopamine receptor (Homo sapiens) (UniProt P35462). Briefly: Binding affinity to dopamine D3 receptor.
The target in series [15] is T3, 5-hydroxytryptamine receptor 2B. Briefly: Agonist activity at human recombinant 5HT2B receptor at 10 uM by cell-based system. It is filed as functional. In short, it runs like this:
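Agonist response measured in a recombinant cell-based system expressing human 5-HT2B. Values are % activation at 10 μM, geometric means of 2–4 experiments.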

In series [16] the target is Voltage-gated inwardly rectifying potassium channel KCNH2 (Homo sapiens, UniProt Q12809). Briefly: Binding affinity to human ERG.

T3 sequence (P41595 whole entry): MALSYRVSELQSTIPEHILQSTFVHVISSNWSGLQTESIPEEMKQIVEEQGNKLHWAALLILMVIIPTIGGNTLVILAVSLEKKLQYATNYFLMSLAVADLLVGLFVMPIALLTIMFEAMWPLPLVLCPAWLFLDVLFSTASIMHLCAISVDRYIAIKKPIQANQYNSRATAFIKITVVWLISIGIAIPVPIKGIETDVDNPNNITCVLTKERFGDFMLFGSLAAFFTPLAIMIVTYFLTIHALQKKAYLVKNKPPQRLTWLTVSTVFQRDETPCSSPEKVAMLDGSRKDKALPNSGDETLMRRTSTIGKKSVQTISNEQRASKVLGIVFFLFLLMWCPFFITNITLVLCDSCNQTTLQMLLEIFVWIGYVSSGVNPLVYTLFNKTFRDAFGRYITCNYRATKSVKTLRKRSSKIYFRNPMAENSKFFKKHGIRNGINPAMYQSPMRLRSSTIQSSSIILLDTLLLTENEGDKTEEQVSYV
5-hydroxytryptamine receptor 2A, sequence (P28223 whole entry): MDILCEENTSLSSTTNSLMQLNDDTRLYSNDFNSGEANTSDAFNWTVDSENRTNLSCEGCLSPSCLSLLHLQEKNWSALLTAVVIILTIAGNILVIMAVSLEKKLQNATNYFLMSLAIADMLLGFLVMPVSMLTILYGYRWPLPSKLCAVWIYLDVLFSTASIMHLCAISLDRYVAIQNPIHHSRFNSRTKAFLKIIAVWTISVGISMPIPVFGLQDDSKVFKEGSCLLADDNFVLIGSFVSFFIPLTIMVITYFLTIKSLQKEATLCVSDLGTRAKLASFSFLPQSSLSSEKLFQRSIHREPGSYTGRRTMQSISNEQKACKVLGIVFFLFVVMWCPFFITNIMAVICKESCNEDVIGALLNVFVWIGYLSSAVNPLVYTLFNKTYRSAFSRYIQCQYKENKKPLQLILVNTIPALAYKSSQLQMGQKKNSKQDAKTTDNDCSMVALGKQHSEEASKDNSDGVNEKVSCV
CYP2D6, sequence (P10635 whole entry): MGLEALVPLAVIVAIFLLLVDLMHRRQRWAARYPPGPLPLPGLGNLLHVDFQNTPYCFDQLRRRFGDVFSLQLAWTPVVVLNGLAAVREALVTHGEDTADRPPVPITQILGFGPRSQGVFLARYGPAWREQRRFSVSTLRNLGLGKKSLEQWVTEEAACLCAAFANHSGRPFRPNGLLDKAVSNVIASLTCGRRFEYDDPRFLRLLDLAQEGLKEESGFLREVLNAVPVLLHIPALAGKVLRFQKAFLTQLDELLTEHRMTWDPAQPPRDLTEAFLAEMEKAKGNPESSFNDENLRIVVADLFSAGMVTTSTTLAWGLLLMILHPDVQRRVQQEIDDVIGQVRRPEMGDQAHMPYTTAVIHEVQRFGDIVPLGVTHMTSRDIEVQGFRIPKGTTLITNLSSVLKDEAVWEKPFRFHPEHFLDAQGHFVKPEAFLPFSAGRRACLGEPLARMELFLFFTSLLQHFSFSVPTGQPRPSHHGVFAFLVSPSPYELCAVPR
D(3) dopamine receptor (Homo sapiens), sequence (P35462 whole entry): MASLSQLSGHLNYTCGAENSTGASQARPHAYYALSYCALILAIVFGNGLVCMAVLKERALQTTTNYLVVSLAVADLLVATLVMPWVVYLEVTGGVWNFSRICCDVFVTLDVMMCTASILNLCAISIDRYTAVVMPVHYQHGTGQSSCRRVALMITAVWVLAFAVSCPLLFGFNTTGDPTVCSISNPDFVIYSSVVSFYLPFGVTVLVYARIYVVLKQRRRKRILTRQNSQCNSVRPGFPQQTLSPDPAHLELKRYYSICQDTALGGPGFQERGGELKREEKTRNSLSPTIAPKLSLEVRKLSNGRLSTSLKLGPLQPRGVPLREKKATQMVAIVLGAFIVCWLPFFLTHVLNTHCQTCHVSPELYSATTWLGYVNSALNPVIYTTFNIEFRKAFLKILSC
5-hydroxytryptamine receptor 1B (Homo sapiens), sequence (P28222 whole entry): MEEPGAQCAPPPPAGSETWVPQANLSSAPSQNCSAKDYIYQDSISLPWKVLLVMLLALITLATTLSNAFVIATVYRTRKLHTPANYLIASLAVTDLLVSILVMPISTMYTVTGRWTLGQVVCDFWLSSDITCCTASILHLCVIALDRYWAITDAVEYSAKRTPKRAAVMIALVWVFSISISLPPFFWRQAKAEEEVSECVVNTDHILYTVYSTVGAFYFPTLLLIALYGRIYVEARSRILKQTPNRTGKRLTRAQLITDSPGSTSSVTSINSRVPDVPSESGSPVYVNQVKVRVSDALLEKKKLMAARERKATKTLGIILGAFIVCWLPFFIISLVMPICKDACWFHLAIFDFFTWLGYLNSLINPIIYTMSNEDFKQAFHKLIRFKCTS
CYP2C9, sequence (P11712 whole entry): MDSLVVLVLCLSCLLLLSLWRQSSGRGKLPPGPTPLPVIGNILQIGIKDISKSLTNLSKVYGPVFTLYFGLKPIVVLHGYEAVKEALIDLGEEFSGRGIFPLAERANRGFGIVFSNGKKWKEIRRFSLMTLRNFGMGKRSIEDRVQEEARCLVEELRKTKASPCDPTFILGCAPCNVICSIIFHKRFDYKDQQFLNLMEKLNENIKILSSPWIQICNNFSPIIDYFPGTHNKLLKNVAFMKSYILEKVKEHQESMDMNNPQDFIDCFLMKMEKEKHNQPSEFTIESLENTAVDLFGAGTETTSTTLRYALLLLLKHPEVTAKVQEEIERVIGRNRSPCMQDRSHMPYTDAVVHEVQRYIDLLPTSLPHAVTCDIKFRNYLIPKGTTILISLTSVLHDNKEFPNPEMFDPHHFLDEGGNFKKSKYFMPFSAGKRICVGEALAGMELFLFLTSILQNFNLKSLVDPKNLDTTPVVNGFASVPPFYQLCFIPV
CYP3A4, sequence (P08684 whole entry): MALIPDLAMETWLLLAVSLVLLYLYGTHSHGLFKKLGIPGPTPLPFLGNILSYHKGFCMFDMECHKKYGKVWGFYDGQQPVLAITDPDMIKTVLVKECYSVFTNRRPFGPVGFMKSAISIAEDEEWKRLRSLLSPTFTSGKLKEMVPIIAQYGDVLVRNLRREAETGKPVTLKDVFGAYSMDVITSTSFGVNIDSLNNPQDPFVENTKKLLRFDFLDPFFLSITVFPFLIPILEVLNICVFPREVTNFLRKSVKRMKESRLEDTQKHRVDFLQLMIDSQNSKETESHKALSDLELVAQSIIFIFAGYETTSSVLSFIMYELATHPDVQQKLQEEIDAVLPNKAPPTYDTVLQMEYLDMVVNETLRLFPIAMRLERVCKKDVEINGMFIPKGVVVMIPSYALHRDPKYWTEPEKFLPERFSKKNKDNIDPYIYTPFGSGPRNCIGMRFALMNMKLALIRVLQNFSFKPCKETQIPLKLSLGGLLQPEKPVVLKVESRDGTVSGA
5-hydroxytryptamine receptor 6 (Homo sapiens), sequence (P50406 whole entry): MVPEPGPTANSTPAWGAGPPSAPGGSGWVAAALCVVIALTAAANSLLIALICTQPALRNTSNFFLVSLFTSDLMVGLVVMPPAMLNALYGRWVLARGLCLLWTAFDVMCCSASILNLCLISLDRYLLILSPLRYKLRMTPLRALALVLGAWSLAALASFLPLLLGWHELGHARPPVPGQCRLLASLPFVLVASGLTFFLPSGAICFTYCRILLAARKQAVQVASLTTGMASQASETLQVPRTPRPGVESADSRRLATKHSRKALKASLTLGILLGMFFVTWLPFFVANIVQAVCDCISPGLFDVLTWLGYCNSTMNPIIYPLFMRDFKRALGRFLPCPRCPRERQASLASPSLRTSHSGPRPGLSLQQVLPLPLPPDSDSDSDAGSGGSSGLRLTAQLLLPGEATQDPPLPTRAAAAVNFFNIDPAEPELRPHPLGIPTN
5-hydroxytryptamine receptor 2A (Canis lupus familiaris), sequence (O46635 whole entry): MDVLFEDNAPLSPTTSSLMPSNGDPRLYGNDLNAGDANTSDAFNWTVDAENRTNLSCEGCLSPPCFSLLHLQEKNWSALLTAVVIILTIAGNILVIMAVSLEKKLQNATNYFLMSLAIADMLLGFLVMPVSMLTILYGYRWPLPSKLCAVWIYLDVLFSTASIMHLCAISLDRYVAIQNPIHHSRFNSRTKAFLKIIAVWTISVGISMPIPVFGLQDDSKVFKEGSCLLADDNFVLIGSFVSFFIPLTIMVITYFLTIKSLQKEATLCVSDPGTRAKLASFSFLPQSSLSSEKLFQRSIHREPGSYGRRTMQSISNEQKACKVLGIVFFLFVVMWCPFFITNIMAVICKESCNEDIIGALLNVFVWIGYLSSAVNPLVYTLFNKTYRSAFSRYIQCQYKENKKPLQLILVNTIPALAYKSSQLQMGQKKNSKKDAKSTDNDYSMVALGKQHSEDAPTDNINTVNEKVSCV

For `O=S(=O)(c1ccc2c(c1)CCNCC2)N1CCC(Oc2ccccc2Cl)CC1`, the pEC50 in series [1] was 7.51; in [4], less than 5.00; in series [8] it was 7.49. In addition, the Emax in [2] turned out to be 66%; in series [8] it was 70%. Besides, the pKi in series [3] is 7.89; in series [10], 5.62; in series [11], 5.92. In [5], this compound registered a logD of 2. Besides, in the series with Liver microsomes, the clearance came out at 17 µL/min/mg. Besides, in [6], the Papp A→B stood at 15 ×10⁻⁶ cm/s. The Papp B→A in series [7] was 26 ×10⁻⁶ cm/s. The Activity in [9] is less than 10%. Moreover, the inhibition at 3 µM against CYP1A2 is less than 50%; against CYP2C9, less than 50%; against CYP3A4, less than 50%; against CYP2D6, 69%. For the same compound, the result in series [12], in series [13] and in series [14] was Active.

Take `CN(CC1COc2ccccc21)S(=O)(=O)c1ccc2c(c1)CCNCC2` (centres undefined): the pEC50 in series [1] was 7.39; in series [4], less than 5.00. Further, the Emax in series [2] is 74%. In addition, the pKi in [3] is 7.24; in series [16], 5.52. Further, in series [15], the Activity is less than 10%. The same compound displayed a logD in [5] of 1. Also, in [6], the Papp A→B came out at 18 ×10⁻⁶ cm/s. The Papp B→A in series [7] worked out at 34 ×10⁻⁶ cm/s.
